Source: PubChem
A selection: hits, their analogues and other compounds. The true share with any hit is near 27%.
CYP2C9 inhib = blocks human cytochrome P450 2C9; P11712; CYP2C9 Supersomes, luciferin-H conversion, luminescence; inhibition, % at 5 µM; 96,000 compounds, 20% hits; AID 777;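 active means blocking of liver enzyme CYP2C9 beyond about 50% at 5 µM, limit read from the data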
Target sequence (P11712 whole entry, looked up): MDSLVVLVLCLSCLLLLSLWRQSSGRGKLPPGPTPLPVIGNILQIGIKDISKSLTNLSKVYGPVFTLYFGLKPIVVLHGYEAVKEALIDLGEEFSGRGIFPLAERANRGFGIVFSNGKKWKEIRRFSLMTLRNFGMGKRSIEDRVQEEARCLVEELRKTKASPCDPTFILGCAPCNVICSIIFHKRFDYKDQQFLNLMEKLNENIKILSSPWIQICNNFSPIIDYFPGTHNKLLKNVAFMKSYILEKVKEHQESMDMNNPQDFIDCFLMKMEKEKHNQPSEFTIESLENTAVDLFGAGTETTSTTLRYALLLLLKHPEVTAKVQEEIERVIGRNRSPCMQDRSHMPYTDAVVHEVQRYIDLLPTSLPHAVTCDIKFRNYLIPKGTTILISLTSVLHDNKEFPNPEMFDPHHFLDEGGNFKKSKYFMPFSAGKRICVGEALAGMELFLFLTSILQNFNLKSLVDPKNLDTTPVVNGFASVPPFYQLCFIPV
Cav32 inh = human Cav3.2 channel inhibition, primary screen; O95180; Cav3.2-expressing cells, Fluo-4 calcium fluorescence FDSS; stronger effect = lower value; B-score at 10 µM; 100,000 compounds, 4% hits;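 active means single-dose well whose peak fluorescence ratio is a statistical outlier from its plate by either plate-standardised score or position-corrected B-score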
CYP2C19 inh = human CYP2C19 inhibition. P33261. CYP2C19 Supersomes, luciferin-H EGE luminescence, 30 min. inhibition, % at 5 µM. 96,000 compounds, 21% hits;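 active means CYP2C19 inhibition above a set limit at 5 µM in the primary screen, cut at about 50% in these data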
CYP2C9 act = CYP2C9 (human) activation. 96,000 compounds, 1.4% hits. activation factor at 5 µM. P11712. recombinant CYP2C9, luciferin-H conversion, luminescence; stronger effect = higher value; factor 1 = untreated enzyme, 0 = blocked;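 active means activation factor of 2 or more for CYP2C9 at a 5 µM dose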
CYP2C19 act = activators of human cytochrome P450 2C19; P33261; 96,000 tested, under 10 active; AID 1025; recombinant CYP2C19, luciferin-H EGE luminescence; stronger effect = higher value; 0 = fully inhibited enzyme, 1 = untreated enzyme; activation factor at 5 µM;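 active means activation factor of at least 2 at 5 µM in the primary screen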
Rev-RRE block = disrupts HIV-1 Rev binding to RRE RNA | P05866 | Rev peptide-RRE RNA binding, FRET | inhibition, % at 8 µM | 97,000 compounds, 0.79% hits;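 active means inhibition above the screen-wide mean plus 3 SD, cut at about 35% in these data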
Target sequence (P05866 whole entry, looked up): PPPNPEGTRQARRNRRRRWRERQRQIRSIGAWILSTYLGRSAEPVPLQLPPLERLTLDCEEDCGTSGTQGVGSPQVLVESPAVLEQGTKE
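Assay system: Rev peptide and RRE RNA, both fluorescently labelled; times: 5 min preincubation and 15 min binding, 25 °C; detection: FRET, ex 480 nm, em 540 and 671 nm; read-out basis: % inhibition from 671/540 nm acceptor-to-donor ratio, scaled between controls; benchmarks: DMSO low control, neomycin B high control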
Large screens that a line does not name were inactive.

CCOc1ccccc1NC(=O)COn1nnc2ccccc21	CYP2C19 inh 92, CYP2C9 act 2.2
O=c1cc(N2CCCCC2)c(-c2ccccc2)nn1Cc1c(Cl)cccc1Cl	none
CCOC(=O)CCCn1nc(C)n2c(cc3sccc32)c1=O	none (no result: CYP2C9 inhib, CYP2C19 inh, CYP2C9 act, CYP2C19 act)
Cc1ccc(-n2c(CCc3ccccc3)nnc2SCC(=O)NCc2ccccc2)cc1C	CYP2C19 inh 67
O=C(CSc1ncn[nH]1)NC1CC2CCC1C2 (configuration not stated)	CYP2C19 inh 53.2
N=c1sccn1CC(=O)NCCc1ccc(Cl)cc1	none
Cc1cc2cc(CNC(=O)c3ccc4c(c3)OCO4)ccc2n1C	CYP2C19 inh 72 (no result: Rev-RRE block)
CCN(CC)S(=O)(=O)c1ccc(-c2nnc(SCc3nnc(-c4ccccc4)o3)o2)cc1	none
CC(C)(C)c1cn(-c2ccc(Cl)cc2)c(=S)[nH]1	CYP2C19 inh 73
O=C(NCc1cccnc1)/C(=C/c1ccc(-c2cccc(C(F)(F)F)c2)o1)NC(=O)c1ccccc1	none (no result: Cav32 inh)
C=CCOC(=O)C1=C(C)NC(SC)=C(C#N)C1c1ccc(OCC)cc1 (configuration not stated)	CYP2C9 inhib 93, CYP2C19 inh 86
COc1ccccc1CNC(=O)c1cc2c(C)nn(Cc3ccc(F)cc3)c2s1	CYP2C9 inhib 78
Cc1ccc(S(=O)(=O)NCCCCCC(=O)Nc2nccs2)cc1	CYP2C9 inhib 79.7, CYP2C19 inh 73.9
CCn1c(SCC(=O)NCc2ccccc2)nnc1-c1ccccc1O	CYP2C9 inhib 52, CYP2C19 inh 57
CCCCn1c(SCc2nc3ccccc3s2)nc2cc(S(N)(=O)=O)ccc21	CYP2C9 inhib 73
CCN(CC)C(=O)N1CCC(NC(=O)c2ccccc2)CC1	none
CCNc1oc(COc2ccccc2F)nc1C#N	CYP2C19 inh 96
COc1ccc(NC(=O)C(NS(=O)(=O)c2ccc3c(c2)CCCN3C(C)=O)C(C)C)c(OC)c1 (configuration not stated)	CYP2C9 inhib 64
COc1ccccc1OCc1nc2c3c(-c4ccccc4)c(-c4ccccc4)oc3ncn2n1	none (no result: CYP2C9 inhib, Cav32 inh, CYP2C19 inh, CYP2C9 act, CYP2C19 act)
Cc1nn(C)cc1CN(C)C(=O)c1sc2cccc(Cl)c2c1Cl	CYP2C19 inh 97, CYP2C9 act 2 (no result: Rev-RRE block)
Cc1cc(C)c(S(=O)(=O)NCc2cn3c(C)csc3n2)c(C)c1	CYP2C19 inh 51
COc1ccccc1CNC(=O)Cn1cccc1	none
COc1ccc(COC(=O)c2nc3nc(C)cc(C)n3n2)cc1F	none
C/C(=N\NC(=O)C(C)Sc1ccccc1)C(C)(C)C (configuration not stated)	none
Cc1cccc(OCc2nnc(SCC(=O)N(C(C)C)C(C)C)n2Cc2ccco2)c1C	Cav32 inh -6.6, CYP2C19 inh 54
N#Cc1ccccc1NC(=O)CC1CCCCC1	CYP2C19 inh 58 (no result: Cav32 inh)
CCCC(=O)Nc1cnc(NC(=O)c2cccc(F)c2)cc1C	CYP2C19 inh 68
CCC(Oc1ccccc1)C(=O)Nc1nnc(C(F)(F)F)s1 (configuration not stated)	CYP2C9 inhib 97
CCn1c(SCC(=O)Nc2ccc3c(c2)OCCO3)nnc1-c1ccccn1	none
Cc1ccc(SCCN2CCN(C)CCC2=O)cc1	none (no result: CYP2C9 inhib, CYP2C19 inh, CYP2C9 act, CYP2C19 act, Rev-RRE block)
COC(=O)/C(=C1/Oc2cc3c(cc2S1)OCO3)C(F)(F)F	none (no result: Rev-RRE block)
C/C(CCc1ccc2c(c1)OCO2)=N\N=C(/N)SC1CC(=O)N(c2ccccc2F)C1=O (configuration not stated)	CYP2C9 inhib 74.4, Cav32 inh -5.91
Cc1c(C(=O)NCc2cccnc2)oc2ccc(S(=O)(=O)N3CCCCC3)cc12	none (no result: CYP2C9 inhib, CYP2C19 inh, CYP2C9 act, CYP2C19 act)
C=CCN1C(=O)/C(=C\c2cccs2)C(C(=O)OC)=C1C	none
CC(C)(C)c1ccc(NC(=O)c2ccc3c(c2)S(=O)(=O)c2ccccc2C3=O)cc1	none (no result: CYP2C9 inhib, CYP2C19 inh, CYP2C9 act, CYP2C19 act, Rev-RRE block)
Cc1ccc(-n2ncc(C#N)c2/N=C/N2CCCCCC2)cc1	CYP2C9 inhib 91, CYP2C19 inh 97 (no result: Rev-RRE block)
Cc1ccc(NCCC(=O)c2ccc(Cl)cc2)cc1	CYP2C19 inh 83
Cc1ccc(C)c(C(=O)NC2CC(C)(C)NC(C)(C)C2)c1	CYP2C19 inh 54
COc1ccc(NC(=O)Nc2ccccc2C(=O)N2CCCC2)cc1	none
O=C(Nc1cc(C(F)(F)F)ccc1N1CCOCC1)c1ccco1	none
COc1ccc(-c2nnc(SCC(=O)Oc3ccc(C)cc3)o2)cc1	none (no result: CYP2C9 inhib, CYP2C19 inh, CYP2C9 act, CYP2C19 act)
C=CCc1ccc(OCCCCN2CC(C)OC(C)C2)c(OC)c1 (configuration not stated)	none
CCOc1ccccc1NC(=O)CSc1c(C)n[nH]c1C	none
Cc1ccc(Cn2nc(C)c(NC(=O)c3cc(-c4ccc5c(c4)OCO5)on3)c2C)cc1	CYP2C9 inhib 53, Cav32 inh -5.3
CCc1nc(C)cn1S(=O)(=O)c1ccc(Cl)c(Cl)c1Cl	CYP2C9 inhib 60, Cav32 inh -3.6, CYP2C19 inh 95
O=C(NCC(c1cccs1)N1CCOCC1)c1cc2ccccc2o1 (configuration not stated)	CYP2C9 inhib 74, CYP2C19 inh 75
Nc1nc(SCC(=O)NC2CCCCCC2)[nH]c(=O)c1-c1ccccc1	none
CCOc1ccc(-n2c(SCc3ccc(C#N)cc3)nnc2-c2cccnc2)cc1	Cav32 inh -6.8
O=c1c([N+](=O)[O-])cc(C(F)(F)F)cn1Cc1c(Cl)cccc1Cl	none (no result: Cav32 inh)
CCNc1cc(N2CCN(S(=O)(=O)c3ccc4c(c3)CCCC4)CC2)ccc1[N+](=O)[O-]	CYP2C19 inh 54
C=CCSc1nnc(-c2ccncc2)n1-c1ccc(OCC)cc1	CYP2C9 inhib 54.1, CYP2C19 inh 99.2
O=C(Cn1ncc2c(=O)oc3ccccc3c21)N1CCCc2ccccc21	CYP2C9 inhib 67
CNC(=O)c1[nH]cnc1C(=O)Nc1ccccc1OC	none (no result: CYP2C9 inhib, CYP2C19 inh, CYP2C9 act, CYP2C19 act)
CCN(CC)C(=O)c1ccc(NS(=O)(=O)c2ccccc2)cc1	CYP2C9 inhib 76.9, CYP2C19 inh 82.5 (no result: Cav32 inh)
Cc1cc(NS(=O)(=O)c2ccc(NC(=O)Nc3cccc(Cl)c3)cc2)no1	none
COc1cc(NC(=O)CSc2ccc3c(c2)OCCO3)cc(OC)c1OC	none (no result: Cav32 inh)
Cc1ccc(S(=O)(=O)C(CCC(=O)c2ccc(Cl)cc2)C(N)=O)cc1 (configuration not stated)	none
CCN(CC)C(=O)CC(c1ccccc1)c1ccco1 (configuration not stated)	none
Cc1ccc(-c2ccc(/C=N/N3C(=O)C4C5C=CC(C6CC56)C4C3=O)o2)c([N+](=O)[O-])c1 (configuration not stated)	Cav32 inh -5.1
CCn1cc(C(=O)OCC(=O)NCc2ccc3c(c2)OCO3)c(=O)c2ccc(C)nc21	none
